Reference: ChEMBL document CHEMBL1141997, “The discovery and synthesis of novel adenosine receptor (A(2A)) antagonists” (Bioorg Med Chem Lett, 2005)

Experiment: Inhibition constant against Adenosine A2a receptor
Outline: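 Membranes from HEK cells expressing human A2A receptor, incubated with 1 nM [3H]SCH-58261 and 10 test concentrations. Buffer: phosphate-buffered saline with 10 mM MgCl2, 0.04% methyl cellulose, adenosine deaminase and 4% DMSO. Incubation 60 min at 23 °C, then filtration and washes with cold water. Nonspecific binding defined with CGS-15943. Duplicates, each compound tested twice. IC50 from one-site fit, Ki by Cheng–Prusoff.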

| SMILES | Ki [nM] |
| --- | --- |
| COc1ccc2c(c1)-c1nc(N)nc(-c3ccc(Br)o3)c1C2 | 1.6 |
| Cc1ccc2c(c1)-c1nc(N)nc(-c3ccc(CO)o3)c1C2 | 2.6 |
| CCc1ccc2c(c1)-c1nc(N)nc(-c3ccc(Br)o3)c1C2 | 2.6 |
| Nc1nc(-c2ccc(Br)o2)c2c(n1)-c1cc(N3CCCC3)ccc1C2 | 3.9 |
| Cc1ccc2c(c1)-c1nc(N)nc(-c3ccccc3)c1C2 | 11 |
| Nc1nc(-c2ccccc2)c2[nH]c3ccccc3c2n1 | 40.5 |
| Cc1ccc2c(c1)-c1nc(N)nc(-c3ccc(C)o3)c1C2 | 7.1 |
| Nc1nc(-c2ccc(Br)o2)c2c(n1)-c1cc(Cl)ccc1C2 | 1 |
| Nc1nc(-c2ccccc2)c2c(n1)-c1ccccc1CC2 | 172 |
| Nc1nc(-c2ccc(Br)o2)c2c(n1)-c1cc(-c3ccccc3)ccc1C2 | 10.9 |
| Cc1ccc2c(c1)-c1nc(N)nc(-c3ccncc3)c1C2 | 56.9 |
| CC(C)c1ccc2c(c1)-c1nc(N)nc(-c3ccc(Br)o3)c1C2 | 0.8 |
| Nc1nc(-c2ccccc2)c2c(n1)-c1ccccc1C2O (stereo not given) | 168 |
| Cc1ccc2c(c1)-c1nc(N)nc(-c3ccco3)c1C2 | 6.7 |
| Nc1nc(-c2ccccc2)c2c(n1)-c1ccccc1C2=O | 1.7 |
| Cc1ccc2c(c1)-c1nc(N)nc(C3CCC(Br)O3)c1C2 (stereo not given) | 4.2 |
| Cc1ccc2c(c1)-c1nc(N)nc(-c3ccccn3)c1C2 | 154 |
| Nc1nc(-c2ccccc2)c2oc3ccccc3c2n1 | 9 |
| CC(C)(C)c1ccc2c(c1)-c1nc(N)nc(-c3ccc(Br)o3)c1C2 | 8.1 |
| Cc1ccc2c(c1)-c1nc(N)nc(-c3ccc(Br)o3)c1C2 | 4.2 |
